NR2E3 ag-1 = NR2E3 (human) agonism. Q9Y5X4. GST-NR2E3/biotin-RetCOR TR-FRET, 1536-well. inhibition of corepressor binding, % at 4.78 µM. 320,000 compounds, 0.12% hits. AID 2300;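 active means percent inhibition above the cutoff of mean plus 3 SD of all tested compounds, set per screening campaign, cut at about 20% in these data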;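 further: 0% = DMSO wells and 100% = biotin wells as full block of FRET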
Target sequence (Q9Y5X4 whole entry, looked up): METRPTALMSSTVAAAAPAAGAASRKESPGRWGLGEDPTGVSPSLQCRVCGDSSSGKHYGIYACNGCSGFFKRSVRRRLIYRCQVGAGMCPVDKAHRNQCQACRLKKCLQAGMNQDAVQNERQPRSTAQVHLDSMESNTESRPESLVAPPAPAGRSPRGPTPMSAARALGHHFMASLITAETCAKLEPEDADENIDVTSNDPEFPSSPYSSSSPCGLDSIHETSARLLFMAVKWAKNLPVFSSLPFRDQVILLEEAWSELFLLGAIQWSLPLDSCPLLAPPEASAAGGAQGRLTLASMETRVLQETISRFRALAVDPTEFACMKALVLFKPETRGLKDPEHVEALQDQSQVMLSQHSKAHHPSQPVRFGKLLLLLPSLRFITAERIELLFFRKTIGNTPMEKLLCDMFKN
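System: GST-tagged NR2E3 plus biotinylated RetCOR corepressor; Amount: 1.35 nM GST-tagged NR2E3 final; Dosing: single nominal compound dose of 4.8 µM; Schedule: 5 h incubation at 4 °C; Technique: TR-FRET with europium anti-GST and streptavidin-D2, 340 nm excitation; Controls: biotin wells as high control, 0.6% DMSO wells as low control.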
rCAG binder = molecules binding r(CAG) RNA repeats; r(CAG) RNA repeat, TO-PRO-1 dye displacement fluorescence; inhibition, % at 3 µM; 370,000 compounds, 1.3% hits; AID 651821;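 active means inhibition above the plate cutoff, the mean of all test compounds on that plate plus 3 SD, cut at about 35% in these data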;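 further: 0% = DMSO alone and 100% = 100 µM mitoxantrone as full dye displacement; higher means more dye released from RNA so lower well fluorescence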
Rev-erbA mod = Rev-erb alpha (human) modulation; P20393; Rev-erbα–FITC-DNA binding, fluorescence polarization, 90 min; activity, % at 10 µM; 370,000 compounds, 0.79% hits; AID 1259318;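 active means activity above about 14%, limit read from the data; passing the limit was not always enough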;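 further: 0% = DMSO wells with 35 nM protein and 100% = DMSO wells with 750 nM protein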
PG9 binder = small molecules binding HIV-1 gp120 antibody PG9. TR-FRET gp120-PG9 antibody binding. inhibition, % at 6.7 µM. 360,000 compounds, 0.43% hits. AID 624416; in the data active means inhibition above about 8.5%
NR2E3 ag-2 = agonists of human NR2E3 nuclear receptor | 360,000 compounds, 0.35% hits | AID 602229 | CHO-S Gal4-NCOR/VP16-NR2E3 two-hybrid, luciferase | Q9Y5X4 | inhibition of corepressor binding, % at 3.98 µM;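 active means inhibition above the mean of all tested compounds plus 3 SD, cut at about 70% in these data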;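 further: 0% = DMSO with NR2E3 transfected cells and 100% = cells lacking NR2E3 construct; higher means lower luciferase signal from less NR2E3 corepressor binding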
rCAG binder conf = r(CAG) RNA repeat binding, confirmation | shares compounds with rCAG binder | TO-PRO-1 dye displacement fluorescence | inhibition, % at 3 µM | 4,300 compounds, 70% hits | AID 652065;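 active means inhibition above a per-plate cutoff, the mean inhibition of sample wells plus 3 SD, cut at about 35% in these data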;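 further: loss of TO-PRO-1 fluorescence as compound displaces dye from 1x1 AA loop RNA; 0% = DMSO only wells and 100% = 100 µM mitoxantrone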
dCAG dye counter = DNA CAG dye complex inhibition counter-screen. shares compounds with rCAG binder. 4,300 compounds, 94% hits. d(CAG) DNA oligo TO-PRO-1 dye displacement, fluorescence. inhibition, % at 3 µM;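 active means inhibition above its plate's cutoff, the mean test-well inhibition plus 3 SD, cut at about 4.8% in these data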;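 further: 0% = DNA dye mix with DMSO and 100% = 100 µM mitoxantrone; hits displace the dye from DNA and so lower well fluorescence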
Numbers without * were called inactive; . = no result given. Sampled rows, rich in hits. Any-hit rate of the full collection: about 2.6%.

SMILES	NR2E3 ag-1	rCAG binder	Rev-erbA mod	PG9 binder	NR2E3 ag-2	rCAG binder conf	dCAG dye counter
N#C[C@H](N)[C@H]1O[C@@H](n2ccc(=O)[nH]c2=O)[C@H](O)[C@@H]1O	.	5.2	-4.0	-1.5	.	.	.
O=C(O)c1cc(N/N=C2/CC(c3ccccc3)Oc3ccccc32)ccc1Cl (stereo not given)	4.9	46.2*	-2.0	-2.5	-14.4	62.4*	22.4*
O=C(Nc1cccc2ccccc12)N1CCOCC1	3.8	1.9	3.6	-1.6	-0.6	.	.
CCC/C=C/c1ccc(CN2C(C(C)C)C(=O)N(Cc3cn(CCC4OCCCO4)nn3)CCS2(=O)=O)cc1 (stereo not given)	.	4.1	2.8	-0.5	-2.0	.	.
COc1ccc(C2=NN(C(=O)CSc3nccn3C)C(c3ccco3)C2)cc1 (stereo not given)	.	0.9	1.7	1.6	-18.7	.	.
Cc1sc2ncnc(NCc3ccco3)c2c1C	-2.3	6.4	-8.8	1.4	34.0	.	.
O=C(O)c1ccc(/C=N/NC(=O)c2ccc(CN3c4cccc5cccc(c45)S3(=O)=O)cc2)cc1	2.8	67.1*	1.1	-0.8	-17.2	67.8*	30.5*
CCc1nnc(NS(=O)(=O)c2ccc(NC(=S)NC(=O)/C=C/c3ccc([N+](=O)[O-])cc3)cc2)s1	-1.1	37.5*	-8.8	-0.7	-21.9	23.3	7.7*
O=C(COc1ncnc2c(Cl)cc(Cl)cc12)Nc1cc([N+](=O)[O-])ccc1Cl	-0.4	68.1*	-7.0	-1.0	-17.3	13.6	9.4*
COc1cc(/C=C/C(=O)O)ccc1OS(=O)(=O)c1c(C)cc(C)cc1C	2.6	36.5*	1.0	2.6	15.6	27.6	9.4*
Cc1cccc(C)c1OCC(=O)OCC(=O)c1ccc2c(c1)NC(=O)CO2	0.9	-5.0	0.1	-0.9	-3.3	.	.
Cn1nc(N)c2c(-c3ccc(Cl)cc3)c(C#N)c(N)nc21	1.7	-3.5	2.9	-0.1	3.9	.	.
O=S(=O)(N/N=C1/CC(c2ccccc2)Oc2ccccc21)c1ccccc1 (stereo not given)	.	35.6*	0.9	-1.5	-41.2	32.0	9.6*
Nc1ccc2c(O)cc(S(=O)(=O)O)cc2c1	.	86.7*	-35.5	-7.4	-29.6	34.1	9.7*
COc1ccc(Cl)cc1C(=O)CSc1nnnn1C1CCCC1	2.6	6.6	-0.8	-2.9	-2.1	.	.
Cc1cccc(OCC(=O)Nc2cccc(C(=O)Nc3ccccc3C(=O)O)c2)c1	-3.4	71.0*	3.5	-0.3	-10.5	66.5*	28.8*
O=S(=O)(O)c1cc(O)c(N=Nc2ccc(O)cc2O)c2ccccc12	.	65.5*	-15.0	-16.1	-26.6	94.0*	67.4*
O=C(/C=C1\C(=O)Nc2ccccc21)/C=C1\C(=O)Nc2ccccc21	.	39.0*	-2.2	-1.5	-29.0	31.7	19.8*
O=C(/C=C/c1ccco1)Nc1cccc(C(=O)Nc2ccccc2C(=O)O)c1	2.1	67.3*	-5.5	2.1	-7.5	81.7*	49.1*
Cc1ccc(NC(=O)CC(=O)c2ccc([N+](=O)[O-])cc2)cc1S(=O)(=O)Nc1cccc(Cl)c1	3.7	49.7*	3.4	-3.9	23.2	63.7*	25.1*
O=C(Nc1ccccc1C(=O)O)c1cccc(NC(=O)c2ccccc2Br)c1	1.9	47.7*	-2.7	-1.8	-29.9	32.9	9.5*
COc1ccc(Cl)cc1NC(=O)COC(=O)C1CC(=O)N(Cc2ccccc2)C1 (stereo not given)	.	1.1	-2.0	0.4	-17.8	.	.
COc1ccc(CCn2c3c(c(=O)[nH]c2=O)C(NC(=O)c2cccs2)(C(F)(F)F)C(=O)N3)cc1OC (stereo not given)	-1.6	2.6	-0.4	-0.5	-7.0	.	.
CC(C)N(C)c1ncnc2c1ncn2[C@H]1CN(Cc2ccncc2)C[C@@H](CO)O1	.	2.3	-4.1	-0.9	-19.2	.	.
N#CCC1(O)C(=O)N(Cc2ccccc2)c2ccccc21 (stereo not given)	.	2.6	1.5	-0.9	-18.1	.	.
SMILES	NR2E3 ag-1	rCAG binder	Rev-erbA mod	PG9 binder	NR2E3 ag-2	rCAG binder conf	dCAG dye counter
CCc1nc2ccc(C(=O)Nc3ccc(OC)c(OC)c3)cn2c1N(C)Cc1cccs1	.	2.0	-2.2	0.4	0.0	.	.
Cc1nc(Nc2nc(-c3ccccc3)cc(=O)[nH]2)nc2ccccc12	-1.3	36.7*	-3.0	2.9	2.1	18.7	6.5*
COc1cc(/C=N/Nc2nc(C)nc3c2cnn3-c2ccccc2)ccc1O	.	40.9*	4.5	-2.0	-54.3	27.2	9.7*
CN(C(=O)c1ccc(NC(=O)Cc2ccc(NC(=O)C3CCN(C(=O)C4CCCC4)CC3)cc2)cc1)C1CCCC1	.	3.0	12.1	-0.9	-36.3	.	.
N#Cc1c(-c2ccccc2)cc(-c2ccccc2)[nH]c1=O	3.0	0.0	18.4	1.6	-5.9	.	.
CCOc1ccc([C@@H]2CC=C(C(=O)O)[C@H](c3ccc(Cl)cc3)N2S(=O)(=O)c2ccc(C)cc2)cc1	10.6	58.9*	-2.4	0.1	7.8	74.1*	36.9*
CCCOc1ccc(C(=O)NNC(=S)NC(=O)c2ccccc2[N+](=O)[O-])cc1	2.2	35.8*	-10.9	-1.3	21.3	20.4	7.0*
O=C(Cc1nnc(NC(=O)c2ccccc2)s1)N/N=C/c1ccco1	0.3	71.4*	-11.3	-2.1	-19.6	5.5	5.7*
O=c1c2cc(Br)ccc2nc(-c2ccc(Cl)cc2)n1O	-0.3	4.8	-5.0	2.0	-18.8	.	.
CCCCNC(=O)C1(C)CCCCN1C(=O)c1cc(C#N)cs1 (stereo not given)	.	-1.0	6.4	0.2	-14.9	.	.
O=C(CCNC(=O)c1ccccc1Cl)Nc1ccc(S(=O)(=O)Nc2nccs2)cc1	.	8.3	-3.3	-0.7	4.4	.	.
O=C(O)/C(CC(=O)c1ccc(Cl)cc1)=N/Nc1ccc([N+](=O)[O-])cc1[N+](=O)[O-]	-1.0	91.7*	10.6	-0.6	-10.1	89.5*	66.1*
CC12C=CC(C)(C3C(=O)NC(=O)C31)C1C3C(=O)NC(=O)C3C12 (stereo not given)	.	3.2	1.1	1.2	.	.	.
Cc1cc(NS(=O)(=O)c2ccc(NC(=O)c3ccc(Cl)cc3Cl)cc2)no1	4.6	10.6	3.2	-1.0	15.9	.	.
Cc1ccccc1C(=O)N1CCC(C(=O)NCCc2ccc(S(N)(=O)=O)cc2)CC1	-0.6	2.1	1.2	0.7	-16.5	.	.
COC(=O)c1cccc(C23CC4(C2)[C@H](CN(C)[C@@H]4c2ccccc2)C3c2ccc(C(F)(F)F)cc2)c1 (stereo not given in full)	0.2	2.2	8.3	-0.7	8.5	.	.
CCOC(=O)c1ccc(-n2c(O)c(/C=N/NC(=O)C3COc4ccccc4O3)c3ccccc3c2=O)cc1 (stereo not given)	0.6	75.1*	0.1	0.5	-32.9	79.0*	41.7*
